Compounds with a hit are over-represented: about 3.3% of the library has one in this group of screens.
TDP2 inh: blocks human TDP2 phosphodiesterase activity; O95551; recombinant TDP2, T5PNP hydrolysis, p-nitrophenol absorbance 415 nm; inhibition, % at 12.8 µM; hit rate 0.34% among 370,000; AID 720702;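 active = inhibition above the mean of all tested compounds plus 3 SD, set per campaign, cut at about 25% in these data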;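 note: 0% = DMSO with enzyme and 100% = buffer with substrate but no TDP2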
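System – recombinant human TDP2 · Amount – 120 nM TDP2 per well · Buffer or medium – Mg2+-containing Tris-HCl buffer, pH 7.5 · Reagent – T5PNP substrate, 5 mM · Dosing – 12.8 µM single point, 1% DMSO · Incubation – 2 h at 37 °C · Measured by – epi absorbance · Read-out basis – percent inhibition · Benchmarks – high control without enzyme, low control DMSO plus TDP2 · Repeats – singlicate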
UHRF1 binding: UHRF1 methyl-DNA binding inhibition; UHRF1 binding to methylated oligo, TR-FRET; Q96T88; inhibition, % at 4.4 µM; AID 687016; hit rate 0.75% among 370,000; in the data active = inhibition above about 21%;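 note: UHRF1 SRA domain binding a hemimethylated CpG hairpin DNA probe; 0% = median of test compound wells and 100% = reference inhibitor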
PRMT1 FP inh: blocks human protein arginine methyltransferase 1; recombinant PRMT1, activity-based probe fluorescence polarization; hit rate 1.3% among 370,000; inhibition, % at 2.79 µM;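 active = inhibition above about 21% made by adding two undisclosed values, limit read from the data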
Target sequence (Q99873 whole entry, looked up): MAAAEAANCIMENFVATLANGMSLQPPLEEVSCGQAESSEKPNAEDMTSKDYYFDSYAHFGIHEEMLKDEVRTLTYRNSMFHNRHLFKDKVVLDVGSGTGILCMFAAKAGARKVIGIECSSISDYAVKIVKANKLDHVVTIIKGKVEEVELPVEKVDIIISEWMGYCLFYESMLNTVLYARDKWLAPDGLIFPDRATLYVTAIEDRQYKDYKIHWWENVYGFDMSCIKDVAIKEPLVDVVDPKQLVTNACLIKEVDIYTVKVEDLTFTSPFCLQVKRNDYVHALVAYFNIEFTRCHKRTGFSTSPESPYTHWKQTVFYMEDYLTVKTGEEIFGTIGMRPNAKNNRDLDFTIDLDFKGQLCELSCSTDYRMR
LEDGF integ inh: blocks HIV-1 LEDGF/p75-dependent DNA integration; TR-FRET IN-LEDGF/p75 DNA integration, Eu/Cy5; AID 743269; hit rate 0.64% among 370,000; inhibition, % at 3.7 µM;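 active = inhibition above the screen-wide mean plus 3 SD, cut at about 13% in these data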;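 note: signal is the Cy5 over europium emission ratio at 671 and 618 nm; 0% = plate median of compound wells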
MBD2 inh: blocks human MBD2 binding to methylated DNA | hit rate 0.31% among 370,000 | AID 686964 | inhibition, % at 4.4 µM | TR-FRET, MBD2 binding to methylated oligonucleotide | Q9UBB5; in the data active = inhibition above about 13%
SIAE inh: human SIAE inhibition, primary screen. Q9HAT2. SIAE FP-Rh probe binding, fluorescence polarization. inhibition, % at 9.66 µM. hit rate 0.69% among 370,000;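 active = inhibition above a cutoff: mean of compounds within the control limits plus 3 SD of those, cut at about 17% in these data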;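 note: 0% = plate median of compound wells and 100% = probe without SIAE protein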
IN multimer act: counter-screen for LEDGF/p75 integration inhibitors: HIV-1 integrase multimerization activators; shares compounds with LEDGF integ inh; TR-FRET HIV-1 integrase multimerization, biochemical; activation, % at 7.7 µM; hit rate 17% among 2,000; AID 1053131; in the data active = activation above about 8.9%
TRFRET interf: optically interferes with TR-FRET readout in LEDGF counter-screen; shares compounds with LEDGF integ inh; TR-FRET optical interference counterscreen, HIV-1 IN multimerization; inhibition, % at 7.7 µM; 2,000 tested, under 10 active; AID 1053135;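 active = inhibition above the mean over all tested compounds plus 3 SD, which no compound reached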;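 note: 0% = integrase with antibodies and DMSO and 100% = antibodies without integrase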
IN-LEDGF confirm: LEDGF/p75-dependent HIV-1 integration inhibition, confirmation. shares compounds with LEDGF integ inh. TR-FRET LEDGF/p75-dependent HIV-1 integration, biochemical. inhibition, % at 3.7 µM. hit rate 36% among 2,000; in the data active = inhibition above about 14%
SIAE inh conf: human SIAE inhibition, confirmation; SIAE FP-Rh activity-based probe, fluorescence polarization; inhibition, % at 9.66 µM; shares compounds with SIAE inh; hit rate 13% among 2,300;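 active = mean inhibition of the replicates above the hit cutoff set in the primary screen, cut at about 17% in these data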;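 note: 0% = SIAE with DMSO and probe and 100% = probe without SIAE; inhibitors lower polarization as more probe stays unbound to SIAE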
Numbers without * were called inactive; · = no result given.

SMILES	TDP2 inh	UHRF1 binding	PRMT1 FP inh	LEDGF integ inh	MBD2 inh	SIAE inh	IN multimer act	TRFRET interf	IN-LEDGF confirm	SIAE inh conf
N#CCSc1ccccc1NC(=O)COc1ccc(-c2nnco2)cc1	-1	0	4	14*	3	5	-2	8	-5	·
CCCCNC(=O)Nc1ccccc1C(=O)Nc1ccc(OC)cc1	-5	-2	1	0	-5	50*	·	·	·	2
Cc1ccc(-n2c(Cc3cccn3C)nnc2SCC(=O)Nc2ccc3c(c2)OCO3)cc1	-8	-4	2	4	2	0	·	·	·	·
Nc1[nH]c(C(=O)c2ccccc2)c(-c2ccc(Br)cc2)c1C(=O)NCCCN1CCOCC1	-2	0	-3	0	-4	9	·	·	·	·
O=C(/C=C/C(Cl)(Cl)Cl)Nc1ccc(Cl)cc1	5	-1	3	-4	1	-11	·	·	·	·
Nc1c(C(=O)NCc2ccccc2)sc2nc(N3CCOCC3)c3c(c12)CCCC3	5	-2	6	0	-1	19*	·	·	·	5
Cc1cc2c(c(=O)o1)C(c1ccc([N+](=O)[O-])o1)C(C#N)=C(N)O2 (stereo not drawn)	6	11	6	15*	-4	23*	4	-21	9	0
COc1cccc(/C=N/N2CCOCC2)c1O	0	-1	0	1	0	3	·	·	·	·
CC(=O)OCCCN1C(=O)CCC12CCC(C)CC2 (stereo not drawn)	4	4	3	0	4	6	·	·	·	·
O=C(N[C@H](C(=O)N1CCC[C@H]1C(=O)NC1CCCC1)C1CCCCC1)C1CC1	6	-7	-6	2	1	-2	·	·	·	·
O=C(NCc1ccccc1)C(c1cccs1)N(C(=O)c1csnn1)C1CC1 (stereo not drawn)	5	0	-1	-2	4	-6	·	·	·	·
CCOC(=O)N1CCN(Cc2c(F)cccc2Cl)CC1	13	6	2	0	3	18*	·	·	·	3
COC(=O)c1c(NC(=O)CN2CCC3(O)CCCCC3C2c2cc(OC)ccc2OC)sc(C)c1C (stereo not drawn)	-3	-3	-1	15*	-3	-12	1	-3	-9	·
COc1ccc(S[C@]2(C(=O)N3CCN(c4ncccn4)CC3)CC(=O)N(C(=O)CCc3ccccc3)[C@@H]2c2ccc(OC)cc2)cc1	-1	0	1	12	5	-2	·	·	·	·
O=C(/C=C/c1ccco1)NC(=S)Nc1ccc(N2CCCC2)cc1	2	8	25*	18*	0	18*	4	-21	-1	7
C[C@H](O)[C@@H]1CN2CCc3c([nH]c4c(-c5ccc6c(c5)OCO6)cccc34)[C@@H]2C[C@@H]1N(C)C(=O)c1ccco1	6	0	-5	3	5	-6	·	·	·	·
Cc1ccc(C)c(S(=O)(=O)NCc2ccc(C(=O)N3CCN(C)CC3)cc2)c1	5	3	0	-1	9	2	·	·	·	·
Cc1ccc(NC(=O)Cn2cccc2)c(Br)c1	7	1	4	-1	-5	0	·	·	·	·
CCCCOc1ccc(N2C(=O)CC(NCc3ccncc3)C2=O)cc1 (stereo not drawn)	-12	4	15	-6	6	-1	·	·	·	·
Cc1ccccc1NS(=O)(=O)c1ccc(F)cc1	-14	17	4	-5	10	-8	·	·	·	·
O=C(CSC1=Nc2ccccc2C2CC=NN12)NCc1ccco1 (stereo not drawn)	-12	-1	3	2	-1	2	·	·	·	·
COC(=O)c1cc(-c2cccc(C(F)(F)F)c2)c(=O)n2c1CCC2	-7	1	3	2	-2	-3	·	·	·	·
CNc1ccc(Br)cc(C(=O)/C=C/c2ccc(OC)cc2OC)c1=O	7	-1	14	13*	-1	21*	4	-13	12	7
CC1CCN(C(=O)c2[nH]cnc2C(=O)NC2CCN(C(=O)OC(C)(C)C)CC2)CC1	2	2	3	17*	4	-1	-1	5	-1	·
N/C(=N\C(=O)OCc1ccccc1)N(CC#CC1=CCCCC1)CC1CC1	-5	-2	4	-1	1	-4	·	·	·	·
SMILES	TDP2 inh	UHRF1 binding	PRMT1 FP inh	LEDGF integ inh	MBD2 inh	SIAE inh	IN multimer act	TRFRET interf	IN-LEDGF confirm	SIAE inh conf
CCOC(=O)c1ccc(NC(=O)c2nc(S(=O)(=O)Cc3ccccc3)ncc2Cl)cc1	1	-3	6	2	3	-7	·	·	·	·
CCOC(=O)C(=C1Nc2ccccc2N1)n1c(-c2cnccn2)nc2ccccc21	3	0	-3	2	1	1	·	·	·	·
COc1ccc(/C=N\NC(=O)c2cc(O)c(O)c(O)c2)cc1CN1CCN(c2ccc(F)cc2)CC1	4	11	7	20*	-1	30*	37*	-188	38*	-7
NCCCCCNC(=O)/C=N\O	2	1	1	34*	6	-3	-1	4	-8	·
Cc1nc2c(C)cccc2cc1C(=O)N/N=C/c1cccnc1	-6	-1	-4	-4	-1	18*	·	·	·	2
O=[N+]([O-])c1cc(Br)c(O)c(C=Nc2ccc(N3CCOCC3)cc2)c1	21	0	9	26*	-5	29*	8.9*	-32	15*	-2
COc1cc(CNc2ncnc3c2ncn3[C@H]2CN(Cc3cccc(C(F)(F)F)c3)C[C@@H](COC(C)=O)O2)cc(OC)c1OC	2	0	-1	38*	-4	4	1	-7	-8	·
CC(C)C[C@H]1CN([C@@H](Cc2ccccc2)CN2CCC[C@H]2CN2C(=O)C(=O)NC[C@@H]2Cc2ccccc2)C(=O)C(=O)N1CC1CCCCCC1	-8	3	-1	21*	0	3	1	-4	1	·
COc1ccc(CN(CCN2CCOCC2)C(=O)c2cccc(F)c2)cc1OC	1	5	4	-3	-5	2	·	·	·	·
O=C(Nc1nc2ccccc2[nH]1)C12CC3CC(CC(C3)C1)C2	1	-1	-1	4	2	18*	·	·	·	-5
O=C(CN1C(=O)C2(OCCCO2)c2ccccc21)NCc1ccc(F)cc1	1	1	-3	-1	2	0	·	·	·	·
CC1(C)OC(C)(C)/C(=C/Nc2ccc(O)cc2)C1=O	11	6	18	21*	4	33*	45*	-158	31*	9
